Data taken from ChEMBL document CHEMBL5257040, “Discovery of VU2957 (Valiglurax): An mGlu4 Positive Allosteric Modulator Evaluated as a Preclinical Candidate for the Treatment of Parkinson's Disease” (ACS Med Chem Lett, 2019).
≈ marks a conversion by molar mass, not a printed value.

How the values were obtained:
[1] = Brain to plasma permeability coefficient, Kp in cynomolgus monkey at 0.2 mg/kg, iv and measured upto 1 hrs by LC-MS/MS analysis; type: ADME, organism-based, Macaca fascicularis
Procedure, shortened: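 Total brain to total plasma partition coefficient (Kp) measured in mouse, SD rat and cynomolgus monkey. The unbound ratio (Kp,uu) was corrected with brain homogenate binding. Values are means of two to three animals.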

Cytochrome P450 1A2 = Cytochrome P450 1A2 (Homo sapiens, UniProt P05177); assay: Inhibition of CYP1A2 in human liver microsomes using […] as substrate preincubated for 15 mins followed by NADPH addition and measured after 8 mins by LC/MS/MS analysis; type: ADME, Microsome
Sequence of Cytochrome P450 1A2 (P05177 whole entry): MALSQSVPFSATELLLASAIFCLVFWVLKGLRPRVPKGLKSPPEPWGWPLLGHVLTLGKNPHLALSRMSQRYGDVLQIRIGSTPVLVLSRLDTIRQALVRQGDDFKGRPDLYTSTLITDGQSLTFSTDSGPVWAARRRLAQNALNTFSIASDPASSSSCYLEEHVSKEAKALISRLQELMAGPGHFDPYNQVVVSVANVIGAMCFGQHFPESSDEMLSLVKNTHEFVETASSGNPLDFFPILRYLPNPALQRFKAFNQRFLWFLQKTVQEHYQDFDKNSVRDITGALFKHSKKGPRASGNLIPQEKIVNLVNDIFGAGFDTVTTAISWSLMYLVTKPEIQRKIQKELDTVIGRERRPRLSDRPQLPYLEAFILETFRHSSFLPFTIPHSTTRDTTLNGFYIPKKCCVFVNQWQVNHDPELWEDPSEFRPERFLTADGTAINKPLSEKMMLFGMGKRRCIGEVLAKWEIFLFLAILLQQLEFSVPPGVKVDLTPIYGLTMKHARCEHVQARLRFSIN

[2] = Metabolic stability in human liver microsomes assessed as intrinsic clearance at 1 uM preincubated for 5 mins followed by NADPH addition and measured for 45 mins by LC/MS/MS analysis; type: ADME, Microsome; settings: time 50 min, read-out: CLH
[3] = Clearance in Cynomolgus monkey plasma at 0.2 mg/kg, iv and measured upto 24 hrs by LC-MS/MS analysis; type: ADME, organism-based, Macaca fascicularis
Procedure, shortened: (§1)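 Single intravenous doses: mouse 1 mg/kg, SD rat 0.2 mg/kg, beagle dog 0.5 mg/kg, cynomolgus monkey 0.2 mg/kg. Plasma clearance, Vss and elimination half-life came from the plasma profiles. Values are means of two to three animals.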

[4] = Cmax in CD-1 mouse plasma at 3 mg/kg, po and measured upto 24 hrs by LC-MS/MS analysis; type: ADME, organism-based; parameters: time < 24 hrs, dose 3 mg/kg, route po
Procedure, shortened: (§2)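 Single oral 3 mg/kg dose in mouse, SD rat, beagle and cyno. Cmax is the peak total plasma concentration. Values are means of two to three animals.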

[5] = Cmax in Sprague-Dawley rat at 3 mg/kg, po and measured upto 24 hrs by LC-MS/MS analysis; type: ADME, organism-based; parameters: time < 24 hrs, dose 3 mg/kg, route po; settings: in vivo; procedure, shortened: as §2
[6] = molecular target: Metabotropic glutamate receptor 4 (Homo sapiens) (UniProt Q14833); assay: Positive allosteric modulator activity at human mGlu4 in Chinese hamster CHO cells co-expressing Gqi5 assessed as maximum increase in calcium flux preincubated for 2.5 mins followed by gluatamate addition and measured for 2 mins by Fluo-4 AM dye based calcium mobilization assay; type: cell-based; settings: filed as positive allosteric modulator, time 4.5 min
[7] = Tmax in Beagle dog at 3 mg/kg, po and measured upto 24 hrs by LC-MS/MS analysis; type: ADME, organism-based, Canis lupus familiaris; settings: in vivo
Procedure, shortened: (§3)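 Single-dose iv and oral PK in separate arms: mouse 1 mg/kg iv / 3 mg/kg po, SD rat 0.2/3, beagle 0.5/3, cynomolgus 0.2/3 mg/kg. Plasma parameters (Vss, Tmax, F) are means of two to three animals per species.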

HCN4 = HCN4 (Homo sapiens, UniProt Q9Y3Q4); assay: Inhibition of HCN4 (unknown origin) at 10 uM; type: toxicity
Procedure, shortened: (§4)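 Cardiac ion channel electrophysiology (functional EP) panel, with percent inhibition measured at 10 μM.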

[8] = Clearance in Sprague-Dawley rat plasma at 0.2 mg/kg, iv and measured upto 24 hrs by LC-MS/MS analysis; type: ADME, organism-based; procedure, shortened: as §1
hERG (KCNH2) = hERG (KCNH2) (Homo sapiens, UniProt Q12809); assay: Inhibition of human ERG at 10 uM; type: toxicity
Procedure, shortened: (§5)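 Eurofins Cardiac Profiler functional electrophysiology panel of potassium, calcium and sodium cardiac ion channels, including hERG. Compound tested at 10 μM, reported as percent inhibition.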

[9] = molecular target: Metabotropic glutamate receptor 2 (Rattus norvegicus, UniProt P31421); assay: Positive allosteric modulator activity at rat mGlu2 in human HEK cells co-expressing […] assessed as increase in by thallium flux preincubated for 2.5 mins followed by gluatamate addition by thallium flux assay; type: cell-based
Sequence of Metabotropic glutamate receptor 2 (P31421 whole entry): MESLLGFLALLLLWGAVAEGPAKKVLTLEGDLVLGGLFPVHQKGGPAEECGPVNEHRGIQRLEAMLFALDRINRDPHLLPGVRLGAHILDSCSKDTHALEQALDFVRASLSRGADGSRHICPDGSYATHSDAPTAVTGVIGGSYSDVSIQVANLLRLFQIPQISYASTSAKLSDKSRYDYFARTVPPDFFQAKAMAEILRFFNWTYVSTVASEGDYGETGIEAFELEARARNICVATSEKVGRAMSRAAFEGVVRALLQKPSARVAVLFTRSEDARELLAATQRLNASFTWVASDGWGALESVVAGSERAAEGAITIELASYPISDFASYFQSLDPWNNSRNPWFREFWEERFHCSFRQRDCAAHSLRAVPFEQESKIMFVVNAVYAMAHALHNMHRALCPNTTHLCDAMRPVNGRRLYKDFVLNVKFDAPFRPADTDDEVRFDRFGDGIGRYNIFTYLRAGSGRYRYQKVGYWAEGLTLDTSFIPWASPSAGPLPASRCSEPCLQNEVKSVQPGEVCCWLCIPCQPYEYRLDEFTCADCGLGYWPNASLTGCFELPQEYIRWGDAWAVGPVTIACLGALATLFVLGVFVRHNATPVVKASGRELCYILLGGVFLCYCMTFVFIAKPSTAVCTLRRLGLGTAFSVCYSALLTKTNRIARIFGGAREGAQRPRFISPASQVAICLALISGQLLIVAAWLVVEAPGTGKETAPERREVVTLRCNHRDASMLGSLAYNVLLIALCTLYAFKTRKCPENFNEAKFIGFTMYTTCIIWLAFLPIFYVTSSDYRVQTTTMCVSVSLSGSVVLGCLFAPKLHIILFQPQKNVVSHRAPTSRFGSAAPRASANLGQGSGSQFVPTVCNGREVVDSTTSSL

[10] = molecular target: Amine oxidase [flavin-containing] A (Homo sapiens, UniProt P21397); assay: Binding affinity to MAO-A (unknown origin)
Sequence of Amine oxidase [flavin-containing] A (P21397 whole entry): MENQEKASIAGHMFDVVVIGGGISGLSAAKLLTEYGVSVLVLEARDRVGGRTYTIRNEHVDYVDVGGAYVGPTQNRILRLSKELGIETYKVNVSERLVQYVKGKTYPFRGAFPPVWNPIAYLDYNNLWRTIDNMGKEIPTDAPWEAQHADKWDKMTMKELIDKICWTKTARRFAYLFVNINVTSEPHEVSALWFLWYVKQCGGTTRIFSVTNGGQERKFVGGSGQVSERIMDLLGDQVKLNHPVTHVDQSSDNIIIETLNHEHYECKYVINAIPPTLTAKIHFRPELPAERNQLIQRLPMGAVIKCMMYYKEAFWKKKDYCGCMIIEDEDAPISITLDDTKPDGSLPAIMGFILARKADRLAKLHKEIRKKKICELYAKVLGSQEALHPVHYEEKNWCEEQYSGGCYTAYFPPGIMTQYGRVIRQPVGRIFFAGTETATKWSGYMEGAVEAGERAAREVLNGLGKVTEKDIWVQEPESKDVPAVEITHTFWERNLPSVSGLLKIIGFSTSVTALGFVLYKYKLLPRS

Kv1.5 = Kv1.5 (Homo sapiens, UniProt P22460); assay: Inhibition of Kv1.5 (unknown origin) at 10 uM; type: toxicity; procedure, shortened: as §4
[11] = Elimination half life in Cynomolgus monkey at 0.2 mg/kg, iv and measured upto 24 hrs by LC-MS/MS analysis; type: ADME, organism-based, Macaca fascicularis; settings: in vivo, read-out: beta t1/2 (converted); procedure, shortened: as §1
[12] = Metabolic stability in dog liver microsomes assessed as intrinsic clearance at 1 uM preincubated for 5 mins followed by NADPH addition and measured for 45 mins by LC/MS/MS analysis; type: ADME, Canis lupus familiaris, Microsome; settings: time 50 min, read-out: CLH
[13] = Oral bioavailability in Cynomolgus monkey at 3 mg/kg and measured upto 24 hrs by LC-MS/MS analysis; type: ADME, organism-based, Macaca fascicularis; settings: in vivo; procedure, shortened: as §3
[14] = Oral bioavailability in CD-1 mouse plasma at 3 mg/kg and measured upto 24 hrs by LC-MS/MS analysis; type: ADME, organism-based; procedure, shortened: as §3
Cytochrome P450 2C9 = Cytochrome P450 2C9 (Homo sapiens, UniProt P11712); assay: Inhibition of CYP2C9 in human liver microsomes using […] as substrate preincubated for 15 mins followed by NADPH addition and measured after 8 mins by LC/MS/MS analysis; type: ADME, Microsome
Sequence of Cytochrome P450 2C9 (P11712 whole entry): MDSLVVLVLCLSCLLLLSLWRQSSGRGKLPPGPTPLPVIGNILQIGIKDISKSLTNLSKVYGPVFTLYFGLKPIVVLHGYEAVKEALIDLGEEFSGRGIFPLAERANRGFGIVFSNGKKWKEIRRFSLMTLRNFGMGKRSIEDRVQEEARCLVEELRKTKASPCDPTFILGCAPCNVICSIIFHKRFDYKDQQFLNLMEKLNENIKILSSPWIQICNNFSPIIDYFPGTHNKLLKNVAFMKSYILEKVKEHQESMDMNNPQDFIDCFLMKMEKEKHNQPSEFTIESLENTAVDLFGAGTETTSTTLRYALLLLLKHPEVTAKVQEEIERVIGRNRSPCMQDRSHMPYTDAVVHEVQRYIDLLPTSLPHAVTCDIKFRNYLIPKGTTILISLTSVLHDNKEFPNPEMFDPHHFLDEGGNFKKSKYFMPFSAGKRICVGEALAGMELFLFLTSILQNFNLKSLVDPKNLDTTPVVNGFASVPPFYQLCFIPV

[15] = Cmax in Sprague-Dawley rat at 10 mg/kg, po administered as spray-dried dispersion formulation and measured after 24 hrs by LC-MS/MS analysis; type: ADME, organism-based; parameters: dose 10 mg/kg, time 24 hrs, route po; settings: in vivo
Procedure, shortened: (§6)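 Rats were dosed orally at 3, 10 and 30 mg/kg with a spray-dried dispersion of the free base and HPMCP-HP55 polymer (25%/75%), in 30% Dexolve. Total plasma Cmax and AUC were measured, N = 3.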

[16] = molecular target: Metabotropic glutamate receptor 5 (Rattus norvegicus, UniProt P31424); assay: Positive allosteric modulator activity at rat mGlu5 in human HEK cells assessed as increase in calcium flux preincubated for 2.5 mins followed by gluatamate addition by Fluo-4 AM dye based calcium mobilization assay; type: cell-based
[17] = molecular target: Metabotropic glutamate receptor 4 (Rattus norvegicus) (UniProt P31423); assay: Positive allosteric modulator activity at rat mGlu4 in human HEK cells co-expressing […] assessed as maximum increase in by thallium flux preincubated for 2.5 mins followed by gluatamate addition and measured for 2 mins by thallium flux assay; type: cell-based; settings: filed as positive allosteric modulator, time 4.5 min
Sequence of Metabotropic glutamate receptor 4 (Rattus norvegicus) (P31423 whole entry): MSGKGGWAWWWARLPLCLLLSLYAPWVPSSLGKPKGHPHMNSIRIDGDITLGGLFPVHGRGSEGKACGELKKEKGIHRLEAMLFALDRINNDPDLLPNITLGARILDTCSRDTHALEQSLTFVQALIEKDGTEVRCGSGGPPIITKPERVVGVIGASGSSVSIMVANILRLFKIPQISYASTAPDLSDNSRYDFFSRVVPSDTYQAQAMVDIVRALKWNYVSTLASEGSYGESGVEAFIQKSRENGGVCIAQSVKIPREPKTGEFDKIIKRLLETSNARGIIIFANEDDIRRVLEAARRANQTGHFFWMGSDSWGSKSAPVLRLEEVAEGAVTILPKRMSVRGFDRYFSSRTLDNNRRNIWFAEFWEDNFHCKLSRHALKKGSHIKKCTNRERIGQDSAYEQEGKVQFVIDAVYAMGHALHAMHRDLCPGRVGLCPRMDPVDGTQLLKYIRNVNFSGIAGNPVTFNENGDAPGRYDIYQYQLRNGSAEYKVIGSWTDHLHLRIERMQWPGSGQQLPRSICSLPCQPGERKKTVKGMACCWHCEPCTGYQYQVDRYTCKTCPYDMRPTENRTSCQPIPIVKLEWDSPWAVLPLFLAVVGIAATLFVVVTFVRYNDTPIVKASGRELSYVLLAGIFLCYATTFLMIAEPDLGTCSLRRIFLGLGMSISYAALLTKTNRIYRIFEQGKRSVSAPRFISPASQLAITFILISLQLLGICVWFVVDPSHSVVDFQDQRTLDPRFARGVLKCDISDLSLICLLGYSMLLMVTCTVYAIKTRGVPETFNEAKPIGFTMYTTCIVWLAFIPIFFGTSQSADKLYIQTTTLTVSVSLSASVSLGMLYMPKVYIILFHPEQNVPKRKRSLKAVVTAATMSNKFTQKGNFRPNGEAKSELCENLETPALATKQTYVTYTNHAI

[18] = Solubility of compound in FaSSGF; type: ADME
Cytochrome P450 2D6 = Cytochrome P450 2D6 (Homo sapiens, UniProt P10635); assay: Inhibition of CYP2D6 in human liver microsomes using […] as substrate preincubated for 15 mins followed by NADPH addition and measured after 8 mins by LC/MS/MS analysis; type: ADME, Microsome
Nav1.5 = Nav1.5 (Homo sapiens, UniProt Q14524); assay: Inhibition of Nav1.5 (unknown origin) at 10 uM; type: toxicity; procedure, shortened: as §5
Rattus norvegicus = assay: Reversal of haloperidol-induced catalepsy Sprague-Dawley rat model at 0.3 to 30 mg/kg,po; type: functional, organism-based; settings: dose 0.3-30 mg/kg
Procedure, shortened: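 Sprague-Dawley rats received haloperidol 1.5 mg/kg i.p. to induce catalepsy, with the compound dosed orally at 0.3–30 mg/kg. Groups were 8–10 rats and compared with vehicle + haloperidol (p < 0.05). MED = lowest oral dose giving significant reversal.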

[19] = Cmax in Sprague-Dawley rat at 3 mg/kg, po administered as spray-dried dispersion formulation and measured after 24 hrs by LC-MS/MS analysis; type: ADME, organism-based; parameters: time 24 hrs, dose 3 mg/kg, route po; settings: in vivo; procedure, shortened: as §6
Cytochrome P450 3A4 = Cytochrome P450 3A4 (Homo sapiens, UniProt P08684); assay: Induction of CYP3A4 in human hepatocytes; type: ADME, cell-based
Sequence of Cytochrome P450 3A4 (P08684 whole entry): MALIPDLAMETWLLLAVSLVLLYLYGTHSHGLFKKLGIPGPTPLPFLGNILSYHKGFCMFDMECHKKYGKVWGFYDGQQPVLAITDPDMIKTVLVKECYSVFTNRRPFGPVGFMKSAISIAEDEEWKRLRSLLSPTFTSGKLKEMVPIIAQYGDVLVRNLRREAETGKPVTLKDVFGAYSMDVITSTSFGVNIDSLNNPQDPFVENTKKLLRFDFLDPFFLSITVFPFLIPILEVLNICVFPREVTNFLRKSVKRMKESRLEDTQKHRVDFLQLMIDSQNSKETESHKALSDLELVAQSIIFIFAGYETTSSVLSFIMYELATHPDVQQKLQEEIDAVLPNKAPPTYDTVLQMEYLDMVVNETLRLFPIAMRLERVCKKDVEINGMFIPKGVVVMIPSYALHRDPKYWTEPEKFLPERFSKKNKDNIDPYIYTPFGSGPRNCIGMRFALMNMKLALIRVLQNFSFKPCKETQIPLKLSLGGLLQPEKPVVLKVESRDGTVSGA
Procedure, shortened: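 CYP1A2, 2B6 and 3A4 induction measured in human hepatocytes.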

[20] = molecular target: Aryl hydrocarbon receptor (Rattus norvegicus, UniProt P41738); assay: Activation of rat AhR
Sequence of Aryl hydrocarbon receptor (P41738 whole entry): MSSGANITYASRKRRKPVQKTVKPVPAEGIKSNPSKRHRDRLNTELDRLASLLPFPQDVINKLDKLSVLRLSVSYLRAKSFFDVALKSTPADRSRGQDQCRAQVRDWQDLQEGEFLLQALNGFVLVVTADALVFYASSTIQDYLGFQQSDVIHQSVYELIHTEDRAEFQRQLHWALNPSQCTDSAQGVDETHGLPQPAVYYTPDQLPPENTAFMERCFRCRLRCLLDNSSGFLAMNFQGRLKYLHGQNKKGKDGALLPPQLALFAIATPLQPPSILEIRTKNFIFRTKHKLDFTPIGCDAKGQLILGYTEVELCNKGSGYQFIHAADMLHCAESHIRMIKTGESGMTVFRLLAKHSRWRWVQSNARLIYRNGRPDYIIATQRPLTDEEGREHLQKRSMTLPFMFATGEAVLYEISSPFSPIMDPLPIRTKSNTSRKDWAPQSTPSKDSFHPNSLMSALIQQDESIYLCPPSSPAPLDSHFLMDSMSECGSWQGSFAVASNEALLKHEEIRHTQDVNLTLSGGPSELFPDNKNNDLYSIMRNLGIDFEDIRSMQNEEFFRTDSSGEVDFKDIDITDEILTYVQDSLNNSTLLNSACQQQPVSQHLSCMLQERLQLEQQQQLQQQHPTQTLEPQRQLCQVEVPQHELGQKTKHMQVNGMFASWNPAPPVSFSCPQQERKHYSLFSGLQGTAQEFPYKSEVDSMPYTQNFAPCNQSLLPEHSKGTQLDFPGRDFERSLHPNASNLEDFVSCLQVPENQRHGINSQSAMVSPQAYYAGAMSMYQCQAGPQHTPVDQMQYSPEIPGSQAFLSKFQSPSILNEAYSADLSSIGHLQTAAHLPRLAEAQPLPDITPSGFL

Kp at 1 h [1]: 1.24
IC50 (Cytochrome P450 1A2): 1500 nM
CLint scaled at 1 µM [2]: 9.1 mL/min/kg
clearance [3]: 17.1 mL/min/kg
Cmax [4]: 1100 nM
Cmax [5]: 1440 nM
Emax [6]: 92.6%
Tmax [7]: 1 h
clearance [8]: 37.7 mL/min/kg
EC50 [9]: > 10 µM
EC50 [10]: > 30 µM
half-life [11]: 239 min
CLint scaled at 1 µM [12]: 18.1 mL/min/kg
bioavailability [13]: 31.6%
bioavailability [14]: 79%
IC50 (Cytochrome P450 2C9): > 30 µM
Cmax [15]: 2050 nM
EC50 [16]: > 10 µM
Emax [17]: 132%
solubility [18]: 9 µg/mL (≈ 27.3 µM)
IC50 (Cytochrome P450 2D6): > 30 µM
Cmax [19]: 630 nM
Activity (Cytochrome P450 3A4): Not Active
Activity [20]: Not Active
Compound: FC(F)(F)c1nccc2cc(Nc3n[nH]c4ncccc34)ccc12
inhibition at 10 µM (HCN4): < 50%
inhibition at 10 µM (hERG (KCNH2)): < 50%
inhibition at 10 µM (Kv1.5): < 50%
inhibition at 10 µM (Nav1.5): < 50%
Activity (Rattus norvegicus): Dose-Dependent Effect
